High-throughput results from PubChem.
PGC1a acetyl inh: modulators of PGC1a acetylation; actives 0.17% (n = 350,000); U2OS PGC1a acetylation, AlphaScreen anti-acetyl-lysine; with virally co-expressed GCN5 acetyltransferase; inhibition, % at 15.6 µM;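 active = every replicate shows inhibition of at least 40%; inconclusive = mean inhibition at least 40% but some replicate below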
Xi reactivation: X-chromosome reactivation activator | XiGFP mouse fibroblasts, % GFP-positive cells imaging, 3 d; cells co-treated with 5-aza-dC sensitizer; scaled so ellipticine positive control = 100% | activation, % at 7.58 µM | actives 0.055% (n = 360,000);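 active = mean normalized replicate activation at least 10% and every replicate at or above 10%; inconclusive = only one of the two criteria met; inactive = mean below 10% and not all replicates reach 10%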
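Schedule: 3 d treatment, 15 min room-temperature fixation; system: 68-5-11 XiGFP fibroblast line; buffer or medium: DMEM plus 5-aza-dC sensitizer; control set: ellipticine 6 µM positive control; compound: one concentration, pinned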
EWS-Fli block: blocks EWS/Fli oncoprotein-driven transcription | A673 NR0B1-luciferase reporter, viability-normalised | inhibition, % at 12.6 µM | actives 0.67% (n = 350,000);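 active = mean inhibition of at least 50% after viability correction, with every replicate also passing that limit; inconclusive = mean reaches 50% but only one of two replicates passes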;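 note: firefly luciferase signal divided by Alamar Blue viability fluorescence both relative to DMSO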
PAX8 reporter: inhibitors of PAX8 transcriptional activity in RMG-I cells | inhibition, % at 12.6 µM | actives 1.2% (n = 360,000) | RMG-I TPO-luciferase reporter, SteadyGlo, 24 h;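 active = mean replicate inhibition at least 60% with every replicate also reaching 60%; inconclusive = only one of the two criteria is met; inactive = mean below 60% and not all replicates reaching 60%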;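 note: luciferase light reporting Pax8 driven TPO promoter activity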
AF4-AF9 inh: inhibitors of human MLL-AF4/AF9 interaction. AlphaScreen, biotin-AF4 peptide binding to FLAG-AF9. inhibition, % at 10 µM. actives 0.47% (n = 350,000);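 active = every replicate reaching a set inhibition limit, whatever the replicate mean, cut at about 25% in these data; inconclusive = mean inhibition reaches that limit but some replicates miss it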
Target sequence (P42568 whole entry, looked up): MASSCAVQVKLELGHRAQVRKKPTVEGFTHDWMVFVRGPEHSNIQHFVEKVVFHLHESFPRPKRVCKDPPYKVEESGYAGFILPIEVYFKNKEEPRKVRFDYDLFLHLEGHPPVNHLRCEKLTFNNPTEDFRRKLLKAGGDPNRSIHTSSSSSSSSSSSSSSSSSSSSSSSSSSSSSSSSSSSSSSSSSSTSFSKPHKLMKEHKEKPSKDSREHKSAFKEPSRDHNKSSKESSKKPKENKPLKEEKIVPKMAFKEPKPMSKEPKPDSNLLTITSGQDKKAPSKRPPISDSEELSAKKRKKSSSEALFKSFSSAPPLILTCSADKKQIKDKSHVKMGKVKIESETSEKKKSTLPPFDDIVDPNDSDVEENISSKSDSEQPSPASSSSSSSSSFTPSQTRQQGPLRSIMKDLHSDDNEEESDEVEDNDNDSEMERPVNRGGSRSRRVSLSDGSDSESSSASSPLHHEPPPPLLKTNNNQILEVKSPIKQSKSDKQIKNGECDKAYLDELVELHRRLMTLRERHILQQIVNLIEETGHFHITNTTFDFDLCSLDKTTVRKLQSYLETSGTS
GSIS activator: primary screen for activators of insulin secretion dependent on glucose, INS-1E cells, GLuc reporter luminescence | INS-1E GLuc reporter insulin secretion, 2-3 h | activation, % at 16.6 µM | actives 0.61% (n = 370,000);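 active = lowest replicate activation of at least 40%, so every replicate reaches that level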
Of the large screens only hits and unclear results are named; the others gave an inactive call. The list is not random: actives were taken first. Their share in the collection is about 2.1%.

C[C@H](CO)N1C[C@H](C)[C@H](CN(C)S(=O)(=O)CC(F)(F)F)OCc2ccccc2-c2c(n(C)c3ccccc23)C1=O	none
Cc1cccc(S(=O)(=O)N2CCCCN3[C@@H](CO)[C@@H](c4ccc(C#CC(C)C)cc4)[C@@H]3C2)c1	GSIS activator 57
COCCOC(=O)c1[nH]c2c(c1C)C(=O)CC(c1ccco1)C2 (centres undefined)	EWS-Fli block 65 (no result: PGC1a acetyl inh)
O=c1cc(-c2cccc(Br)c2)nc(-c2ccccc2F)o1	GSIS activator 46.4 (no result: PGC1a acetyl inh, EWS-Fli block, AF4-AF9 inh)
COCC(=O)N[C@@H]1CC[C@H](CC(=O)NCc2ccc(Cl)cc2)O[C@@H]1CO	none
C[C@@H]1CN([C@@H](C)CO)C(=O)c2cc(NC(=O)Nc3cccc4ccccc34)ccc2O[C@@H](C)CCCCO[C@H]1CN(C)Cc1ccc2c(c1)OCO2	EWS-Fli block 77 (no result: AF4-AF9 inh)
C[C@H]1CCCCO[C@H](CN(C)C(=O)NC2CCCCC2)[C@@H](C)CN([C@@H](C)CO)C(=O)c2cc(NS(=O)(=O)c3ccc(Cl)cc3)ccc2O1	PAX8 reporter 71
Cc1ccc(S(=O)(=O)N(C)C[C@H]2Oc3ccc(NC(=O)CCN4CCOCC4)cc3C(=O)N([C@@H](C)CO)C[C@H]2C)cc1	none
C[C@H]1CN(C)C(=O)Cc2cc([N+](=O)[O-])ccc2O[C@H]1CN(C)C(=O)OC(C)(C)C	none (no result: PGC1a acetyl inh, EWS-Fli block, PAX8 reporter, AF4-AF9 inh)
COc1cccc(C(=O)N/N=C(/c2ccccc2)c2ccccn2)c1	PAX8 reporter 65 (no result: Xi reactivation, EWS-Fli block, AF4-AF9 inh, GSIS activator)
CC(C)NC(=O)N(C)C[C@H]1Oc2c(cccc2[N+](=O)[O-])C(=O)N(C)C[C@@H]1C	none (no result: PGC1a acetyl inh, EWS-Fli block, PAX8 reporter, AF4-AF9 inh)
COc1cccc(/C=C2\SC(=S)N(CCCC(=O)N(CCO)c3ccccc3)C2=O)c1	PAX8 reporter 65 (no result: PGC1a acetyl inh)
CC(CC(=O)Nc1ccc2c(c1)c(=O)n(C)n2-c1ccccc1)c1ccccc1 (centres undefined)	EWS-Fli block 56
CO[C@@H]1CN(C)C(=O)c2ccc(NC(=O)C3CCCCC3)cc2OC[C@H](C)N(Cc2nccs2)C[C@H]1C	none (no result: PGC1a acetyl inh)
COc1cc(/C=C2\N=C(c3ccccc3)NNC2=O)cc(OC)c1OC	EWS-Fli block 56.2
C[C@H](CO)N1C[C@H](C)[C@H](CN(C)Cc2ccc(C(F)(F)F)cc2)OCCCC[C@H](C)Oc2ccc(NC(=O)Nc3ccc4c(c3)OCO4)cc2C1=O	PAX8 reporter 96
CCCNC(=O)N1[C@@H](CO)[C@@H](c2ccccc2)C12CN(C(=O)CC1CC1)C2	none (no result: PAX8 reporter)
CN1CCCC1CCNC1C2CC3CC(C2)CC1C3 (centres undefined)	GSIS activator 46 (no result: Xi reactivation, EWS-Fli block, PAX8 reporter, AF4-AF9 inh)
C[C@H](CO)N1C[C@H](C)[C@@H](CN(C)S(=O)(=O)c2cn(C)cn2)OCCCC[C@H](C)Oc2ccc(NS(=O)(=O)c3ccc(F)cc3)cc2C1=O	none (no result: PGC1a acetyl inh)
O=C(Nc1ccc(C2=NCCN2)cc1)c1ccc(C(=O)Nc2ccc(C3=NCCN3)cc2)c([N+](=O)[O-])c1	AF4-AF9 inh 38 (no result: PGC1a acetyl inh)
Cc1cc2oc(=O)cc(CN3CCOCC3)c2c(C)c1Cl	GSIS activator 41
CCCC[C@@]1(C2CCCC2)Cc2cc(OCC(=O)O)c(Cl)c(Cl)c2C1=O	PGC1a acetyl inh 95.0 (no result: GSIS activator)
Cc1nc(Cc2ccccc2)sc1CC#N	GSIS activator 42.3 (no result: PAX8 reporter)
COc1cc2c(cc1OC)C(=O)N1[C@H]3c4cc(Cl)ccc4OC[C@@H]3[C@H](c3ccccc3)[C@]1(C)C(=O)N2	EWS-Fli block 56
COc1ccc(/C=C/C(=O)Nc2sc3c(c2C(=O)NCc2cccnc2)CCCC3)cc1	none (no result: PGC1a acetyl inh, Xi reactivation, EWS-Fli block, PAX8 reporter, AF4-AF9 inh)
Cc1nc(Sc2nnnn2C)c2c3c(sc2n1)CCC3	none (no result: Xi reactivation, EWS-Fli block, PAX8 reporter, AF4-AF9 inh, GSIS activator)
C[C@@H]1CN([C@H](C)CO)C(=O)c2cc(NC(=O)Nc3ccc(F)cc3)ccc2O[C@@H](C)CCCCO[C@H]1CN(C)S(=O)(=O)c1ccc(F)cc1	PAX8 reporter 85.6 (no result: AF4-AF9 inh)
C[C@@H]1CN([C@@H](C)CO)C(=O)c2cc(-c3cncnc3)cnc2O[C@@H]1CN(C)Cc1ccc(Oc2ccccc2)cc1	none
C[C@H](CO)N1C[C@H](C)[C@@H](CN(C)C(=O)Nc2cccc3ccccc23)Oc2ccc(NS(=O)(=O)c3cccs3)cc2CC1=O	none (no result: AF4-AF9 inh)
Cc1cccc(OCC(=O)Nc2cc(NC(=O)COc3cccc(C)c3C)cc(C(=O)O)c2)c1C	none
COCC(=O)Nc1ccc2c(c1)C(=O)N(C)C[C@@H](OC)[C@@H](C)CN(C)[C@@H](C)CO2	none
CC(C)CC#Cc1ccc2c(c1)O[C@@H](CN(C)Cc1ccccc1)[C@H](C)CN([C@@H](C)CO)S2(=O)=O	none (no result: PAX8 reporter, AF4-AF9 inh)
O=C(Cn1cnc2c(OCc3ccccc3)ncnc21)NCc1ccccn1	GSIS activator 41
COC(=O)c1cnn(-c2nc(OC)cc(OC)n2)c1C	none (no result: PGC1a acetyl inh)
Nc1nc(CCl)nc(Nc2cccc3ccccc23)n1	PAX8 reporter 122.9 (no result: GSIS activator)
COc1ccc2c3c(n(C)c2c1)[C@H](CO)N(C(=O)CN1CCOCC1)CC31CCN(C(=O)C2CC2)CC1	none (no result: PAX8 reporter)
Cc1nccn1-c1ncnc2sc3c(c12)CCCC3	GSIS activator 67.3 (no result: PGC1a acetyl inh, Xi reactivation, EWS-Fli block, PAX8 reporter, AF4-AF9 inh)
CCN(CC)C(=O)[C@H]1C[C@H](CC(=O)NCCCN(C)C)C(=O)N2CCc3c([nH]c4cc(-c5ccco5)ccc34)[C@]12C	none (no result: PGC1a acetyl inh)
CCOC(=O)c1cccc(NC(=O)c2ccc(N(C)C)cc2)c1	EWS-Fli block 76 (no result: PGC1a acetyl inh)
Cc1ccc(S(=O)(=O)Nc2ccc(O)c3ncccc23)cc1	AF4-AF9 inh 26
COc1ccc(CN(C)C[C@H]2OCCCC[C@@H](C)Oc3ccc(NC(=O)Nc4cccc5ccccc45)cc3C(=O)N([C@@H](C)CO)C[C@H]2C)cc1	EWS-Fli block inconclusive
CC[C@]12c3[nH]c4ccc(Cl)cc4c3CCN1C(=O)[C@@H](CC(=O)NC/C=C(\C)CCC=C(C)C)C[C@@H]2C(=O)N1CCN(C(=O)c2ccco2)CC1	PAX8 reporter 82
C[C@@H]1CN([C@H](C)CO)C(=O)c2cc(NC(=O)Cn3cnnn3)ccc2O[C@@H]1CN(C)S(=O)(=O)c1ccc(Cl)cc1	none (no result: PAX8 reporter)
Cc1cc(-n2c(SCC(=O)Nc3ccc(F)c(F)c3)nc3n[nH]c(C)c3c2=N)ccc1Cl	PAX8 reporter 77, GSIS activator 250
COc1ccc(Br)cc1S(=O)(=O)NNC(=O)c1c(C)nc2ccccn12	none
C[C@H]1CN([C@@H](C)CO)C(=O)c2cccc(N(C)C)c2O[C@@H]1CN(C)Cc1ccc(-c2ccccc2)cc1	none (no result: EWS-Fli block)
COc1cc(/C=N/NC(N)=S)cc(Br)c1OCc1ccccc1F	PAX8 reporter 70 (no result: PGC1a acetyl inh, EWS-Fli block, AF4-AF9 inh)
CO[C@H]1CN(C)C(=O)c2cc(NC(=O)NC3CCCC3)ccc2OC[C@H](C)NC[C@@H]1C	none (no result: PGC1a acetyl inh, EWS-Fli block, PAX8 reporter, AF4-AF9 inh)
